ChEMBL document CHEMBL4261553 (Medchemcomm, 2017)

Assays:
[1] = target: T1, 5-hydroxytryptamine receptor 1A (Homo sapiens, UniProt P08908); assay: Displacement of [3H]-8-OH-DPAT from human 5-HT1A receptor expressed in CHOK1 cell membranes after 60 mins by microbeta scintillation counting method
T1 sequence (P08908 whole entry): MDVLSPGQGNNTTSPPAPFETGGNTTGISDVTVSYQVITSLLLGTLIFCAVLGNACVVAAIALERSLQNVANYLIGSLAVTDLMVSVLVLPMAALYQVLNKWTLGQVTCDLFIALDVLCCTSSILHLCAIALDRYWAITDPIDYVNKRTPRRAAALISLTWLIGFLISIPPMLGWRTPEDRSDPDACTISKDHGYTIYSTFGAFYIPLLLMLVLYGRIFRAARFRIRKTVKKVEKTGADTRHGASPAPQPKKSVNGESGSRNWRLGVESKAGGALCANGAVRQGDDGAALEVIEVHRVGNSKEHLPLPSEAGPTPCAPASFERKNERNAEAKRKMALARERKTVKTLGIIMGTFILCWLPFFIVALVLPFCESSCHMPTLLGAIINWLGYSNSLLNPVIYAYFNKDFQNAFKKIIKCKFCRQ
Method in brief: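 Membranes from CHO-K1 cells stably expressing human receptor, 10 µg protein/well, in 50 mM Tris pH 7.4 with 10 mM MgSO4, 0.5 mM EDTA, 0.1% ascorbic acid. Compounds at 6 concentrations, 10^-10 to 10^-5 M final, in duplicate; 27 °C. GF/C filtration, cold Tris washes. Ki by one-site fit and Cheng–Prusoff.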

[2] = target: 5-hydroxytryptamine receptor 2A (Homo sapiens, UniProt P28223); assay: Displacement of [3H]-ketanserin from human 5-HT2A receptor expressed in CHOK1 cell membranes after 60 mins by microbeta scintillation counting method; assay type: cell-based
5-hydroxytryptamine receptor 2A, sequence (P28223 whole entry): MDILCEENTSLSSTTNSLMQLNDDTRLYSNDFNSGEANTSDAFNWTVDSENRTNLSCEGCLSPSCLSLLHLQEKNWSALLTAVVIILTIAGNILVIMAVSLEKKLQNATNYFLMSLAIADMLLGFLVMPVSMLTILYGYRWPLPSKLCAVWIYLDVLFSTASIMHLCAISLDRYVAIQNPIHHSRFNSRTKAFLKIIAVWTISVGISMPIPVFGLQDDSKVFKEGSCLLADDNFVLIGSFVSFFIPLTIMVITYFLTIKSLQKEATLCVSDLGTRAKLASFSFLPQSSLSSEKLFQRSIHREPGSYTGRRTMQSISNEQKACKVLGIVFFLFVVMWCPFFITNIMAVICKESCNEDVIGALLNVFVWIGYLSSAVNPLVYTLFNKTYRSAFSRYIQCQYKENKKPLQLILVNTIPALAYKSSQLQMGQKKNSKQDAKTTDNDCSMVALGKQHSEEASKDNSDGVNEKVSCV

Row | Ki [1] [nM] | Ki [2] [nM] | Structure (SMILES)
1 | 0.3 | 28 | CC(=O)c1c(C)cc2oc(=O)cc(C)c2c1OCCCN1CCN(c2ccccc2F)CC1
2 | 60 | 465 | Cc1cc(OCCCCN2CCN(c3ccc(Cl)cc3)CC2)c2c(C)cc(=O)oc2c1
3 | 1 | 184 | COc1cccc(N2CCN(CCCCOc3cc(C)cc4oc(=O)cc(C)c34)CC2)c1
4 | 1300 | > 10000 | Cc1cc(OCCCN2CCOCC2)c2c(C)cc(=O)oc2c1
5 | 0.3 | 64 | CC(=O)c1c(C)cc2oc(=O)cc(C)c2c1OCCCN1CCN(c2ccccc2C#N)CC1
6 | 4 | 42 | Cc1cc(OCCCN2CCN(c3cccc(Cl)c3Cl)CC2)c2c(C)cc(=O)oc2c1
7 | 0.4 | 48 | COc1cccc(N2CCN(CCCOc3c(C(C)=O)c(C)cc4oc(=O)cc(C)c34)CC2)c1
8 | 250 | 4460 | CC(=O)c1c(C)cc2oc(=O)cc(C)c2c1OCCCCN1CCOCC1
9 | 389 | > 5000 | Cc1cc(OCCCCN2CCN(c3ccncc3)CC2)c2c(C)cc(=O)oc2c1
10 | 186 | 4570 | Cc1cc(OCCCN2CCN(c3cnccn3)CC2)c2c(C)cc(=O)oc2c1
11 | 1210 | > 10000 | Cc1cc(OCCCN2CCN(c3ccc([N+](=O)[O-])cc3)CC2)c2c(C)cc(=O)oc2c1
12 | 159 | 286 | CC(=O)c1c(C)cc2oc(=O)cc(C)c2c1OCCCN1CCN(c2ccc([N+](=O)[O-])cc2)CC1
13 | 15 | 520 | COc1cccc(N2CCN(CCCCOc3c(C(C)=O)c(C)cc4oc(=O)cc(C)c34)CC2)c1
14 | 7 | 1.7 | CC(=O)c1c(C)cc2oc(=O)cc(C)c2c1OCCCCN1CCN(c2ccc(Cl)cc2)CC1
15 | 8 | 167 | Cc1cc(OCCCCN2CCN(c3cccc(Cl)c3Cl)CC2)c2c(C)cc(=O)oc2c1
16 | 308 | 1590 | CC(=O)c1c(C)cc2oc(=O)cc(C)c2c1OCCCCN1CCN(c2ccncc2)CC1
17 | 3500 | > 10000 | Cc1cc(OCCCCN2CCOCC2)c2c(C)cc(=O)oc2c1
18 | 6 | 106 | COc1cccc(N2CCN(CCCOc3cc(C)cc4oc(=O)cc(C)c34)CC2)c1

Row | Ki [1] [nM] | Ki [2] [nM] | Structure (SMILES)
19 | 0.4 | 66 | CC(=O)c1c(C)cc2oc(=O)cc(C)c2c1OCCCN1CCN(c2cccc(Cl)c2Cl)CC1
20 | 0.7 | 9 | CC(=O)c1c(C)cc2oc(=O)cc(C)c2c1OCCCCN1CCN(c2ccccc2F)CC1
21 | 11 | 3000 | CC(=O)c1c(C)cc2oc(=O)cc(C)c2c1OCCCN1CCN(c2cnccn2)CC1
22 | 6.7 | 2300 | Cc1cc(OCCCCN2CCN(c3cnccn3)CC2)c2c(C)cc(=O)oc2c1
23 | 154 | > 10000 | CC(=O)c1c(C)cc2oc(=O)cc(C)c2c1OCCCN1CCN(c2ccncc2)CC1
24 | 3 | 200 | Cc1cc(OCCCN2CCN(c3ccccc3C#N)CC2)c2c(C)cc(=O)oc2c1
25 | 4.8 | 2500 | CC(=O)c1c(C)cc2oc(=O)cc(C)c2c1OCCCCN1CCN(c2cnccn2)CC1
26 | 33 | 46 | CC(=O)c1c(C)cc2oc(=O)cc(C)c2c1OCCCCN1CCN(c2ccc([N+](=O)[O-])cc2)CC1
27 | 1.5 | 112 | Cc1cc(OCCCCN2CCN(c3ccccc3C#N)CC2)c2c(C)cc(=O)oc2c1
28 | 1.7 | 120 | Cc1cc(OCCCCN2CCN(c3ccccc3F)CC2)c2c(C)cc(=O)oc2c1
29 | 809 | > 10000 | Cc1cc(OCCCCN2CCN(c3ccc([N+](=O)[O-])cc3)CC2)c2c(C)cc(=O)oc2c1
30 | 250 | 2650 | CC(=O)c1c(C)cc2oc(=O)cc(C)c2c1OCCCCN1CCN(c2cccc(Cl)c2Cl)CC1
31 | 3 | 55 | Cc1cc(OCCCN2CCN(c3ccccc3F)CC2)c2c(C)cc(=O)oc2c1
32 | 161 | 70 | Cc1cc(OCCCN2CCN(c3ccc(Cl)cc3)CC2)c2c(C)cc(=O)oc2c1
33 | 850 | > 10000 | CC(=O)c1c(C)cc2oc(=O)cc(C)c2c1OCCCN1CCOCC1
34 | 1.2 | 4 | CC(=O)c1c(C)cc2oc(=O)cc(C)c2c1OCCCN1CCN(c2ccc(Cl)cc2)CC1
35 | 450 | > 5000 | Cc1cc(OCCCN2CCN(c3ccncc3)CC2)c2c(C)cc(=O)oc2c1
